Assay results published in ChEMBL document CHEMBL1123442 (J Med Chem, 1986).

Experiments:
[1] = tested on: HCT-8; assay: In vitro for cytotoxicity against human colon tumor cells (HCT-8) in culture; assay type: functional, cell-based
[2] = tested on: L1210; assay: In vitro for cytotoxicity against murine leukemia cells (L1210); assay type: functional, cell-based; conditions: Mus musculus
[3] = tested on: Lewis lung carcinoma cell line; assay: In vivo for antitumor activity against Lewis lung carcinoma; assay type: functional, Mus musculus
Procedure, shortened: (§1)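 Mice inoculated intravenously with 10^6 Lewis lung carcinoma cells, then drug intraperitoneally in 0.1 mL 30% v/v ethanol-water on days 5, 9 and 13. D50 (mg/kg per day for 50% ILS) taken from dose-response graph. ILS at optimal dose versus untreated tumor-bearing controls. Survivors counted at 40 days.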

[4] = tested on: Lewis lung carcinoma cell line; assay: Evaluated in vivo for antitumor activity against Lewis lung carcinoma; assay type: functional, Mus musculus; procedure, shortened: as §1
[5] = tested on: P388; assay: In vivo for antitumor activity against P388 leukemia.; assay type: functional, Mus musculus
Procedure, shortened: (§2)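 Mice given 10^6 P388 leukemia cells intraperitoneally, then drug intraperitoneally in 0.1 mL 30% v/v ethanol-water on days 1, 5 and 9. D50 (mg/kg per day giving 50% ILS) read from dose-response graph. ILS at optimal dose versus untreated controls. Long-term survival counted at 30 days.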

[6] = tested on: P388; assay: In vivo for antitumor activity against P388 leukemia; assay type: functional, Mus musculus; procedure, shortened: as §2
[7] = tested on: poly[d(A-T)]; assay: Binding constant relative to amsacrine (Δlog K) for DNA binding by ethidium bromide displacement; conditions: Bos taurus

Compound | IC50 [1] | IC50 [2] | ILSmax [3] | OD [3] | D50 [4] | OD [5] | D50 [6] | ILSmax [6] | Δlog K [7]
CNc1cc(NS(C)(=O)=O)ccc1Nc1c2ccc(Cl)cc2nc2c(OC)cccc12 | 143 nM | 120 nM | 159% | 45 mg/kg | 13 mg/kg | 65 mg/kg | 20 mg/kg | 236% | 
COc1ccc2[nH]c3ccccc3c(=Nc3ccc(NS(C)(=O)=O)cc3OC)c2c1 |  |  |  |  |  |  |  |  | -0.08
CNc1cc(NS(C)(=O)=O)ccc1Nc1c2cccc(OC)c2nc2c(OC)cccc12 | 160 nM | 130 nM | 116% | 65 mg/kg | 30 mg/kg | 150 mg/kg | 25 mg/kg | 14% | 
CNc1cc(NS(C)(=O)=O)ccc1Nc1c2ccc(Cl)cc2nc2c(C)cccc12 | 73 nM | 15 nM | 126% | 30 mg/kg | 8 mg/kg | 13.3 mg/kg | 5 mg/kg | 128% | 
COc1cc(NS(C)(=O)=O)ccc1Nc1c2ccccc2nc2cc(I)ccc12 |  |  |  |  |  |  |  |  | 0.78
CNc1cc(NS(C)(=O)=O)ccc1Nc1c2ccc(OC)cc2nc2c(C)cccc12 | 29 nM | 16 nM | 50% | 4 mg/kg | 4 mg/kg | 1.8 mg/kg | 0.3 mg/kg | 166% | 
CNc1cc(NS(C)(=O)=O)ccc1Nc1c2ccccc2nc2c(C)cccc12 | 79 nM | 53 nM | 139% | 20 mg/kg | 8.9 mg/kg | 13.3 mg/kg | 3 mg/kg | 157% | 
CNc1cc(NS(C)(=O)=O)ccc1Nc1c2ccccc2nc2ccccc12 |  |  |  | 30 mg/kg |  | 13.3 mg/kg |  |  | 
CNC(=O)c1cccc2c(Nc3ccc(NS(C)(=O)=O)cc3NC)c3cccc(C)c3nc12 | 353 nM | 82 nM | 62% | 30 mg/kg | 25 mg/kg | 13.3 mg/kg | 6 mg/kg | 94% | 
CNC(=O)c1ccc2c(Nc3ccc(NS(C)(=O)=O)cc3NC)c3ccccc3nc2c1 | > 104 nM | > 1600 nM |  |  |  | 65 mg/kg | 30 mg/kg | 62% | 
CNc1cc(NS(C)(=O)=O)ccc1Nc1c2ccccc2nc2cc(F)ccc12 | 460 nM | 94 nM | 79% | 45 mg/kg | 20 mg/kg | 45 mg/kg | 15 mg/kg | 157% | 
CNc1cc(NS(C)(=O)=O)ccc1Nc1c2ccccc2nc2c(Cl)cccc12 | 740 nM | 690 nM | 59% | 100 mg/kg | 80 mg/kg | 100 mg/kg | 65 mg/kg | 64% | 
COc1cc(NS(C)(=O)=O)ccc1Nc1c2ccccc2nc2c(C)cccc12 |  |  |  |  |  |  |  |  | 0.46
CNc1cc(NS(C)(=O)=O)ccc1Nc1c2ccc(C)cc2nc2c(OC)cccc12 | 70 nM | 65 nM | 194% | 20 mg/kg | 10 mg/kg | 13.3 mg/kg | 5.5 mg/kg | 122% | 
CNc1cc(NS(C)(=O)=O)ccc1Nc1c2ccccc2nc2c(C)c(C)ccc12 | 76 nM | 43 nM | 155% | 20 mg/kg | 10 mg/kg | 13.3 mg/kg | 7 mg/kg | 148% | 
CNc1cc(NS(C)(=O)=O)ccc1Nc1c2ccccc2nc2cc(OC)ccc12 | 180 nM | 35 nM | 75% | 20 mg/kg | 15 mg/kg | 8.9 mg/kg | 4.5 mg/kg | 132% | 
COc1cc(NS(C)(=O)=O)ccc1Nc1c2ccccc2nc2cc(C)ccc12 |  |  |  |  |  |  |  |  | 0.38

Compound | IC50 [1] | IC50 [2] | ILSmax [3] | OD [3] | D50 [4] | OD [5] | D50 [6] | ILSmax [6] | Δlog K [7]
COc1cc(NS(C)(=O)=O)ccc1Nc1c2ccccc2nc2cc(F)ccc12 |  |  |  |  |  |  |  |  | -0.03
COc1cc(NS(C)(=O)=O)ccc1Nc1c2ccccc2nc2c(OC)cccc12 |  |  |  |  |  |  |  |  | 0.37
CNC(=O)c1cccc2c(Nc3ccc(NS(C)(=O)=O)cc3OC)c3cccc(C)c3nc12 [ASULACRINE] |  |  |  | 30 mg/kg |  | 20 mg/kg |  |  | 
COc1ccc2c(Nc3ccc(NS(C)(=O)=O)cc3OC)c3ccccc3nc2c1 |  |  |  |  |  |  |  |  | 0.26
CNc1cc(NS(C)(=O)=O)ccc1Nc1c2ccc(F)cc2nc2c(OC)cccc12 | 370 nM | 200 nM | 85% | 65 mg/kg | 45 mg/kg | 65 mg/kg | 20 mg/kg | 100% | 
CNc1cc(NS(C)(=O)=O)ccc1Nc1c2ccccc2nc2c(F)cccc12 | 690 nM | 400 nM | 55% | 65 mg/kg | 60 mg/kg | 45 mg/kg | 20 mg/kg | 152% | 
CNc1cc(NS(C)(=O)=O)ccc1Nc1c2ccccc2nc2c(OC)cccc12 | 140 nM | 130 nM | 153% | 45 mg/kg | 19 mg/kg | 45 mg/kg | 5 mg/kg | 170% | 
CNC(=O)c1cccc2c(Nc3ccc(NS(C)(=O)=O)cc3OC)c3ccccc3nc12 |  |  |  |  |  |  |  |  | -0.03
COc1cc(NS(C)(=O)=O)ccc1Nc1c2ccccc2nc2c(Cl)cccc12 |  |  |  |  |  |  |  |  | 0.19
CNc1cc(NS(C)(=O)=O)ccc1Nc1c2ccccc2nc2cc(Cl)ccc12 | 170 nM | 24 nM | 98% | 20 mg/kg | 15 mg/kg | 30 mg/kg | 10 mg/kg | 149% | 
COc1cc(NS(C)(=O)=O)ccc1Nc1c2ccccc2nc2cc(Br)ccc12 |  |  |  |  |  |  |  |  | 0.72
CNc1cc(NS(C)(=O)=O)ccc1Nc1c2ccc(C)cc2nc2c(C)cccc12 | 24 nM | 19 nM | 93% | 5.9 mg/kg | 4.2 mg/kg | 5.9 mg/kg | 2 mg/kg | 92% | 
COc1cc(NS(C)(=O)=O)ccc1Nc1c2ccccc2nc2cc(Cl)ccc12 |  |  |  |  |  |  |  |  | 0.49
COc1cc(NS(C)(=O)=O)ccc1Nc1c2ccccc2nc2ccc(Cl)cc12 |  |  |  |  |  |  |  |  | -0.08
CNc1cc(NS(C)(=O)=O)ccc1Nc1c2cccc(C)c2nc2c(C)cccc12 | 190 nM | 91 nM | 125% | 65 mg/kg | 25 mg/kg | 45 mg/kg | 6 mg/kg | 202% | 
CNc1cc(NS(C)(=O)=O)ccc1Nc1c2ccc(Br)cc2nc2c(OC)cccc12 | 150 nM | 41 nM | 111% | 65 mg/kg | 40 mg/kg | 65 mg/kg | 9 mg/kg | 174% | 
COc1cc(NS(C)(=O)=O)ccc1Nc1c2ccccc2nc2ccc(C)cc12 |  |  |  |  |  |  |  |  | -0.22
